≈ marks a conversion by molar mass, not a printed value. Where “and” joins values, the source holds several entries; their conditions need not be identical. Equal entries are not always repeated. Where two headings read alike, the source gives them in different places.
Experiments:
[1] = tested on: P. falciparum late-stage gametocytes (stages IV and V); assay: Gametocyte viability assay; format: cell-based; conditions: Plasmodium falciparum, read-out: IC50, gametocyte viability (pLDH)
[2] = tested on: P. falciparum NF54 strain; assay: Erythrocytic IC50 speed and stage specificity assays; format: cell-based, Plasmodium falciparum
[3] = tested on: P. falciparum (NF54 drug-sensitive strain); assay: [3H]-hypoxanthine incorporation assay, asexual blood-stage parasites; format: cell-based; conditions: Plasmodium falciparum, NF54, 72 h
P. falciparum 3D7 strain = assay: In vitro parasite reduction ratio; format: cell-based, Plasmodium falciparum; conditions: 10× IC50
P. berghei [4] = assay: P. berghei mouse efficacy model; format: in vivo, Plasmodium berghei
[5] = tested on: drug-sensitive 3D7 P. falciparum strain; assay: P. falciparum humanized SCID mouse efficacy model; format: in vivo, Plasmodium falciparum; conditions: once daily oral for four consecutive days
In short: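 Humanized SCID mice were infected with P. falciparum 3D7. From day 3 after infection, test compound was given orally once daily for 4 days, one mouse per dose level. Blood parasitemia was measured by flow cytometry and ED90 was read at day 7. Whole-blood drug levels were sampled 0–23 h after the first dose (LLOQ 1 ng/mL).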

P. falciparum = assay: PKPD; format: in vivo, Plasmodium falciparum
In short: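 A direct-effect composite Emax PKPD model was fitted to humanized SCID mouse P. falciparum efficacy data, allowing for change in kill rate at higher doses. Inputs were modeled blood concentrations from individual-mouse whole-blood PK after once-daily oral dosing for 4 days. The model gave MIC, EC50/EC90 for kill rate and predicted parasitemia after 4 days.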

[6] = tested on: P. falciparum early-stage (stages I to III) gametocytes expressing luciferase; assay: Gametocyte viability assay; format: cell-based, Plasmodium falciparum
[7] = tested on: P. falciparum late-stage (stages IV and V) gametocytes expressing luciferase; assay: Gametocyte viability assay; format: cell-based, Plasmodium falciparum
[8] = tested on: P. falciparum stage V gametocytes; assay: Male gamete formation; format: cell-based; conditions: Plasmodium falciparum, 24 h, read-out: potency, inhibition of exflagellation
[9] = tested on: P. falciparum stage V gametocytes (oocysts in mosquito midgut); assay: Indirect standard membrane-feeding assay; format: cell-based; conditions: Plasmodium falciparum, 24 h, read-out: inhibition of oocyst formation (potency)
[10] = tested on: P. falciparum stage V gametocytes (oocysts in mosquito midgut); assay: Direct standard membrane-feeding assay; format: cell-based; conditions: Plasmodium falciparum, read-out: inhibition of the formation of oocysts
P. berghei [11] = assay: Mouse-to-mouse transmission model; format: in vivo, Plasmodium berghei; conditions: 2 mg/kg oral; compared to 6.1 days in control mice
In short: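 Female TO mice (6–8 weeks) were infected i.p. with P. berghei clone 507cl1. On day 9, after exflagellation was confirmed, each received one 2 mg/kg oral gavage dose; controls were atovaquone 0.3 mg/kg and sulfadiazine 8.4 mg/kg i.p. Mosquitoes fed, then at day 21 bit naive mice for 20 min. Smears on days 4–10 set patency. Duplicates were combined by generalized linear mixed model against no-drug control.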

[12] = tested on: P. cynomolgi liver-stage parasites; assay: P. cynomolgi liver-stage assay, IC99; format: cell-based, Plasmodium cynomolgi
[13] = Plasma concentrations in the prophylactic monkey study; format: in vivo, Macaca mulatta; conditions: po, 20 mg/kg
[14] = Plasma concentrations in the radical cure monkey study; format: in vivo, Macaca mulatta
[15] = Protein binding and blood-to-plasma partitioning; format: in vitro ADME
[16] = tested on: P. berghei-infected HepG2 liver cells; assay: P. berghei liver-stage phenotyping in HepG2 cells; format: cell-based, Plasmodium berghei; conditions: 460 nM, 2 to 8 hours after infection
In short: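 Extracellular sporozoites were washed off at 2 h, then cells were exposed to 460 nM test compound or DMSO vehicle. Cells were fixed 8 h after invasion, immunolabeled and imaged by confocal microscopy.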

[17] = tested on: P. falciparum Dd2 parasites; assay: microbe, parasite or virus in culture; format: cell-based; conditions: Plasmodium falciparum
[18] = tested on: Dd2 multidrug-resistant parental line; assay: Cross-resistance test, parental line; format: cell-based; conditions: Plasmodium falciparum
[19] = tested on: parasites bearing PfPI4K mutation H1484Y; assay: Cross-resistance test, transgenic PI4K-H1484Y line; format: cell-based; conditions: Plasmodium falciparum
[20] = tested on: parasites bearing PfPI4K mutation S1320L; assay: Cross-resistance test, transgenic PI4K-S1320L line; format: cell-based; conditions: Plasmodium falciparum
PfPI4K [21] = molecular target: T1, PfPI4K (Plasmodium falciparum, UniProt Q8I406); assay: Chemoproteomic competition binding, immobilized MMV666845 beads
PfPI4K [22] = molecular target: T1, PfPI4K; assay: Chemoproteomic competition binding, Kinobeads
PI4KB (Q9UBF8) = PI4KB (Q9UBF8) (Homo sapiens, UniProt Q9UBF8); assay: Chemoproteomic pull-down in K562 cell extract; format: binding
In short: (§1)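 They were incubated 1 h at 4°C with K562 extract (5 mg) preincubated with test compound or buffer. Eluates were alkylated, separated by SDS gel and quantified by isobaric mass tagging LC-MS/MS.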

PI4KA (P42356) = PI4KA (P42356) (Homo sapiens, UniProt P42356); assay: Chemoproteomic pull-down in K562 cell extract; format: binding
In short: as §1

ATM (Q13315) = ATM (Q13315) (Homo sapiens, UniProt Q13315); assay: Chemoproteomic pull-down in K562 cell extract; format: binding
In short: as §1

TNIK (Q9UKE5) = TNIK (Q9UKE5) (Homo sapiens, UniProt Q9UKE5); assay: Chemoproteomic pull-down in K562 cell extract; format: binding
In short: as §1

[23] = Allometric scaling to human pharmacokinetics and dose
[24] = rats; cited from earlier work
[25] = pH 6.5; cited from earlier work
in vivo = conditions: male (mice, rats), female (monkeys, dogs), Swiss outbred (mice), Sprague Dawley (rats), beagle (dogs), mouse, rat, dog, cynomolgus monkey, iv
P. cynomolgi = assay: Radical cure study in P. cynomolgi-infected rhesus macaques; conditions: 20 mg/kg oral daily for 5 days, Cmax 5697 ng/ml
[26] = Plasmodium falciparum, read-out: IC50, gametocyte viability (luciferase)

Chain of ATM (Q13315) (Q13315 whole entry): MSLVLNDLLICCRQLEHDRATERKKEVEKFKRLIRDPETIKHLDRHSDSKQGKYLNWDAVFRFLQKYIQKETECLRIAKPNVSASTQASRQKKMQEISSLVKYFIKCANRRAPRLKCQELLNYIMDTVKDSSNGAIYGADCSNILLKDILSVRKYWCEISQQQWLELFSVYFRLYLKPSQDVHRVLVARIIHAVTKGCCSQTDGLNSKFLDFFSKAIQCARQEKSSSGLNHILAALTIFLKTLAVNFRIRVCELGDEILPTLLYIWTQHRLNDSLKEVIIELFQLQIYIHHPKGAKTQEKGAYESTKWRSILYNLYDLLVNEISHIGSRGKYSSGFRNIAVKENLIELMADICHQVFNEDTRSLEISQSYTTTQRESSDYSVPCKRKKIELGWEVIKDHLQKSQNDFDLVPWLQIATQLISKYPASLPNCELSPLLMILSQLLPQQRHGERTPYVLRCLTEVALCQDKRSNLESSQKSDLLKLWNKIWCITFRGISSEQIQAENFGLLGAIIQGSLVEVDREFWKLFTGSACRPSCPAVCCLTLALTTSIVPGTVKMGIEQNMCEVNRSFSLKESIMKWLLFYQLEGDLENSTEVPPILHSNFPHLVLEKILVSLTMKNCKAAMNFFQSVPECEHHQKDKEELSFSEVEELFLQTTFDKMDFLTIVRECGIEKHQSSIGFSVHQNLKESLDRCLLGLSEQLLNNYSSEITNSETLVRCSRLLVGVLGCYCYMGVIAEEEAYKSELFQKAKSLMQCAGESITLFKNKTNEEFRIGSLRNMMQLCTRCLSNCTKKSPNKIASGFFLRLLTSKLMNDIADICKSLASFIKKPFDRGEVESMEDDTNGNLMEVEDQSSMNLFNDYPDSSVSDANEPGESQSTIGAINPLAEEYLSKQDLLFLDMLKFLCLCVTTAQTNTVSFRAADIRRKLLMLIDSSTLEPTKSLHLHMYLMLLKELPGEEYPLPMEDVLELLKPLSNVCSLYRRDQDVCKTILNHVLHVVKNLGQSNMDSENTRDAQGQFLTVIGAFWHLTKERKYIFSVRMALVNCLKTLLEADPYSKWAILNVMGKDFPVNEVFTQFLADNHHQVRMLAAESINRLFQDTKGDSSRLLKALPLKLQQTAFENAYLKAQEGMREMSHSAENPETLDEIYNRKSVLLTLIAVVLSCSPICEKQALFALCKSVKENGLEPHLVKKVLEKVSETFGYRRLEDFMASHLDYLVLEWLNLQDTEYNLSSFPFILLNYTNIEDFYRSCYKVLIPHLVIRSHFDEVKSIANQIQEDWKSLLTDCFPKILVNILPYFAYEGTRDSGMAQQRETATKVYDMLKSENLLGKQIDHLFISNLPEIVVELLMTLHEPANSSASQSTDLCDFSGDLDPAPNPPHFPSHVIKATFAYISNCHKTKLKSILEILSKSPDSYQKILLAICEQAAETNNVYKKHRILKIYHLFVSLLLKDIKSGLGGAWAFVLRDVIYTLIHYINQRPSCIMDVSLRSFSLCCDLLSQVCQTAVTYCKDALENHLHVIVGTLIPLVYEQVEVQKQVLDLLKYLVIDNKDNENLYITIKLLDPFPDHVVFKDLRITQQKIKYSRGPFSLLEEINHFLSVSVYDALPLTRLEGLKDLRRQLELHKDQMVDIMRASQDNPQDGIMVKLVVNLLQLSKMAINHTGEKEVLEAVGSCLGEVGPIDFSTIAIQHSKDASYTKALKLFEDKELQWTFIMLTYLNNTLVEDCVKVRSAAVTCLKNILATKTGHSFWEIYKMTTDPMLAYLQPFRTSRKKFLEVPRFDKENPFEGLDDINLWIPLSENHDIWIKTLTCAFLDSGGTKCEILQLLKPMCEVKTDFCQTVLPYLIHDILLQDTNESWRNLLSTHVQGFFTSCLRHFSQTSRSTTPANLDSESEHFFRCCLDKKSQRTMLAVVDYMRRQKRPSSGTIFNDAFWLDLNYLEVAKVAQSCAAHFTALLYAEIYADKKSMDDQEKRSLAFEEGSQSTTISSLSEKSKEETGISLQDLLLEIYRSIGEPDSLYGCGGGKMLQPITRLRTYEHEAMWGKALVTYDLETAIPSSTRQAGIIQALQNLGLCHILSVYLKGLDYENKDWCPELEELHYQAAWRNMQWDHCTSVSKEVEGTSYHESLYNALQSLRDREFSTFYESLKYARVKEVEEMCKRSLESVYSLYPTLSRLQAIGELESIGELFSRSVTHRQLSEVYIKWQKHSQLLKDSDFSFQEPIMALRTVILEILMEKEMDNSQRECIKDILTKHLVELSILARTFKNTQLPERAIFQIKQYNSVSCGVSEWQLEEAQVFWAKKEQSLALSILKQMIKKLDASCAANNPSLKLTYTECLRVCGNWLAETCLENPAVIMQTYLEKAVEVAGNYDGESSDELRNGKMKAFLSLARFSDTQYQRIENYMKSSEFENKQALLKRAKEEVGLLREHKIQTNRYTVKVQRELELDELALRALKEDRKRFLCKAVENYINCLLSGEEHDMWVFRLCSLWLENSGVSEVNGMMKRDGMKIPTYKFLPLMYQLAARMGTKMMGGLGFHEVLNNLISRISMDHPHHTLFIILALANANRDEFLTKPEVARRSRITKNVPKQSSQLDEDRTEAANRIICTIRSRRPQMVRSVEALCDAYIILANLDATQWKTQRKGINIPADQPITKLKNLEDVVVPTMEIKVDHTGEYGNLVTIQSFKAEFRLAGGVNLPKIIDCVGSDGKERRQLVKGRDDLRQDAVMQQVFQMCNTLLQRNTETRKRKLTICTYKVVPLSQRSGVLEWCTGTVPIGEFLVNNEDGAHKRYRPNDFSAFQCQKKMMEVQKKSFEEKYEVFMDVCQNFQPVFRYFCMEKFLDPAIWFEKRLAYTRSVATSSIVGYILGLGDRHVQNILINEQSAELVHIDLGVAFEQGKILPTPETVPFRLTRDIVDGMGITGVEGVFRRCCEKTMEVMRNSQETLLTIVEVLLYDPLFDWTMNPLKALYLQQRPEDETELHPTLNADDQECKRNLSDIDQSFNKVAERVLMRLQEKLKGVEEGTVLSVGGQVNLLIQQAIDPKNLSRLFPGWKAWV
Chain of PI4KB (Q9UBF8) (Q9UBF8 whole entry): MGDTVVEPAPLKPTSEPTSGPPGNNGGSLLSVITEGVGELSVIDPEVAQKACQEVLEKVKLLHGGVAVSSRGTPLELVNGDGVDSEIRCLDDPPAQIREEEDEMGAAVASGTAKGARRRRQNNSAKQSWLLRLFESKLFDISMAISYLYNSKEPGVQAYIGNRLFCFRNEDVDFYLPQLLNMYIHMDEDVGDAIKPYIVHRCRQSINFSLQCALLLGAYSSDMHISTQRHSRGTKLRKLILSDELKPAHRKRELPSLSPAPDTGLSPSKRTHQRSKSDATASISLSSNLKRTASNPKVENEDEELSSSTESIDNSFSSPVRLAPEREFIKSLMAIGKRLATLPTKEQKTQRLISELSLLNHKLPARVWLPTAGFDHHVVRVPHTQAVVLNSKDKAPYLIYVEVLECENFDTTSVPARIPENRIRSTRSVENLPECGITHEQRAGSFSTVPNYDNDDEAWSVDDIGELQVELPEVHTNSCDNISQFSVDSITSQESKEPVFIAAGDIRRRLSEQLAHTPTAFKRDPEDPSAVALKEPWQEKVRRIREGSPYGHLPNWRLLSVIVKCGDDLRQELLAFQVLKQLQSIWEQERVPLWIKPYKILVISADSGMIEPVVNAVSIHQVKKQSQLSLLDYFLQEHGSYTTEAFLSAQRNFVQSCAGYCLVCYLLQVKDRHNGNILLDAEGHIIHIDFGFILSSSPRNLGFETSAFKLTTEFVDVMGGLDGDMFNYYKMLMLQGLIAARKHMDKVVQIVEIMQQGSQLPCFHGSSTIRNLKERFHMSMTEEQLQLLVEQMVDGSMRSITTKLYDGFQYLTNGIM

## C[C@H]1[C@@H](O)O[C@@H]2O[C@@]3(C)CC[C@H]4[C@H](C)CC[C@@H]1[C@@]24OO3 [dihydroartemisinin, reference compound]
[1]
  IC50: 0.012 µM

## CCc1nc(N)nc(N)c1-c1ccc(Cl)cc1 [pyrimethamine, reference compound]
[2]; unsynchronized culture
  IC50 fold higher at 24-hour compared to 72-hour time point: 7.8 fold

## CS(=O)(=O)c1ccc(-c2cnc(N)c(-c3ccc(C(F)(F)F)nc3)c2)cc1 [MMV390048]
[3]
  IC90: 0.04 µM
P. falciparum 3D7 strain
  lag phase: 24 h
[2]
  blood-stage specificity profile: highest activity against the young schizont stage
P. berghei [4]; Plasmodium berghei, in Mus musculus, po, 72 h
  ED50: 0.57 mg/kg
P. berghei [4]; four oral administrations (4, 24, 48, 72 hours after infection), measured at 96 hours
  ED90: 1.1 mg/kg
P. berghei [4]; single oral dose 100 mg/kg
  in vivo parasite clearance rate: intermediate
[5]
  ED90 at day 7: 0.57 mg/kg
P. falciparum; dose of 1 mg/kg (highest predicted kill rate)
  parasitemia at the end of 4 days: < 0.01%
P. falciparum; modeled blood concentration
  MIC to inhibit growth: 0.071 µg/mL (≈ 0.18 µM)
[1]
  IC50: 0.285 µM
[6]; [26]
  IC50: 0.214 µM
[6]; stage I to III, at IC50 concentration over 3 days
  clearance rate (slope): −6.09
[7]
  late-stage gametocytes killed faster than early-stage: 2.5 times
[7]; [26]
  IC50: 0.14 µM
[7]; luciferase-expressing gametocytes
  rate of onset of action: 24 h
[7]; stage IV and V, at IC50 concentration over 3 days
  clearance rate (slope): −15.49
[8]
  IC50: 0.09 µM
[9]
  IC50: 0.111 µM
[10]
  inhibition at 1000 µM: < 25%
P. berghei [11]
  Prepatency (±SEM): 6.8 days (±0.28)
[12]
  liver-stage IC99 (in vitro): 90 nM
[12]; in vitro IC99 corrected for AlbuMAX binding and plasma protein binding
  in vivo IC99 (estimated): 353 ± 32 nM and 138 ± 13 ng/ml
[13]
  Cmax: 1980 ng/mL
  half-life: ~30 h
[14]; 20 mg/kg oral daily for 5 days
  time plasma concentration above liver-stage IC99: 15.8 days
[14]; monkey, plasma, po, 20 mg/kg
  Cmax: 5700 ng/mL
[14]; rhesus macaque (Macaca mulatta), in vivo
  time plasma concentration above blood-stage MIC: 20 days
[15]
  serum albumin (AlbuMAX) binding: 54%
[15]; plasma, protein binding, used for MIC correction
  fraction unbound: 0.139
[16]
  localization of parasitophorous vacuole membrane protein UIS4: mislocalization
[17]; DD2
  IC50: 0.016 µM
[17]; DD2, read-out: IC50 of resistant clones
  IC50: 0.07 to 0.09 µM
[18]
  IC50: 0.0227 µM
[19]
  IC50: 0.0628 µM
[20]
  IC50: 0.0577 µM
PfPI4K [21]
  Kd: 0.3 µM
PfPI4K [21]; excess compound (10 µM for MMV390048)
  effect of excess free compound on capture of P. falciparum PI4K by the beads: competitively inhibited
PfPI4K [22]
  Kd: 0.1 µM
PI4KB (Q9UBF8)
  binding: did not observe any binding
PI4KA (P42356)
  binding: did not observe any binding
ATM (Q13315)
  binding affinity: low binding affinity
TNIK (Q9UKE5)
  binding affinity: low binding affinity
[23]
  predicted elimination half-life in humans: about 90 hours
  predicted plasma clearance in humans: 0.02 liter/hour per kg
  predicted volume of distribution in humans: 2.8 L/kg
[24]
  absorption: well absorbed
[25]
  kinetic solubility: not optimal
In vivo
  Vd: 1.3 to 3 L/kg
  clearance: 0.6 to 6.5 mL/min/kg
P. cynomolgi
  observed toxicity: without any observed toxicity

Source: paper PMC5731459 (Science translational medicine, 2017)
